Source: ChEMBL document CHEMBL1157875, “Thiosemicarbazones, semicarbazones, dithiocarbazates and hydrazide/hydrazones: anti-Mycobacterium tuberculosis activity and cytotoxicity” (Eur J Med Chem, 2010)
Values after ≈ are worked out from the molar mass of the structure shown.

Key:
[1] = test system: Mycobacterium tuberculosis; test: Antimycobacterial activity against Mycobacterium tuberculosis H37Rv after 7 days by resazurine microtiter assay; assay type: functional; conditions: 168 h
Method in brief: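 M. tuberculosis broth microdilution (REMA). Compounds dissolved as DMSO stocks and diluted in Middlebrook 7H9 broth with OADC enrichment. Culture and compounds combined in 96-well plates, in triplicate, incubated 7 days at 37 °C. Resazurin then added; fluorescence read at 530 nm excitation, 590 nm emission. Isoniazid run on every plate as standard.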

J774 = test: Cytotoxicity against mouse J774 cells after 24 hrs by resazurin assay; assay type: cell-based; conditions: J774, 24 h
Method in brief: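 J774 macrophages grown to confluence at 37 °C in 5% CO2, then seeded at 1 × 10^5 cells/mL and allowed 24 h to adhere. Resazurin added for 6 h; fluorescence read at 530 nm excitation, 590 nm emission.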

[2] = Selectivity index, ratio of IC50 for mouse J774 cells to MIC for Mycobacterium tuberculosis H37Rv; assay type: functional

SMILES | MIC [1] | IC50 (J774) | Selectivity Index [2]
S=C(N/N=C(/C(=N/NC(=S)Nc1ccccc1)c1ccccc1)c1ccccc1)Nc1ccccc1 | 49.1 µM (≈ 25 µg/mL) | 2460 µM | 50
O=C(N/N=C(/C(=N/NC(=O)c1ccncc1)c1ccccc1)c1ccccc1)c1ccncc1 | 27.9 µM (≈ 12.5 µg/mL) | 349 µM | 12.5
O=C(N/N=C/c1ccccn1)c1ccccc1O | ≥ 1040 µM | 1300 µM | <=1.25
C/C(=N\NC(=S)N1CCCCCC1)c1ccccn1 | ≥ 181 µM | 4520 µM | <=25
C/C(=N\NC(=S)Nc1ccccc1)c1ccccn1 | 57.7 µM (≈ 15.6 µg/mL) | – | –
O=C(N/N=C/c1ccccc1O)c1ccccc1O | 122 µM (≈ 31.3 µg/mL) | 1220 µM | 10
C/C(=N\NC(N)=S)c1ccccn1 | 161 µM (≈ 31.3 µg/mL) | – | –
CNC(=S)N/N=C(\C)c1ccccn1 | 37.5 µM (≈ 7.8 µg/mL) | – | –
CCNC(=S)N/N=C(\C)c1ccccn1 | 14.1 µM (≈ 3.13 µg/mL) | 2810 µM | 200
